Sampled rows, rich in hits. Any-hit rate of the full collection: about 1.7%.
STEP inh – inhibitors of human striatal-enriched phosphatase STEP; P54829; recombinant STEP, OMFP fluorogenic substrate, fluorescence; inhibition, % at 20 µM; 360,000 compounds, 0.25% hits; AID 588621;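 active means inhibition at 20 µM, scaled per plate between control wells, above about 37%, limit read from the data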;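 further: 0% = DMSO with enzyme and substrate and 100% = substrate only without enzyme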
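medium = Bis-Tris buffer pH 6.0, 2.5 mM DTT, 0.005% Tween 20 | test system = STEP (striatal-enriched tyrosine phosphatase) enzyme, cell-free | measure = normalized % inhibition | compound dosing = 20 µM, 1% DMSO | also added = 25 µM OMFP | schedule = reaction 20 min, ambient temperature | measured by = fluorescence read at 480 nm ex / 540 nm em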
Scp1 inh – blocks human Scp-1 phosphatase activity; Q9GZU7; Recombinant Scp1, phosphopeptide, malachite green phosphate absorbance; inhibition, % at 20 µM; 340,000 compounds, 0.88% hits; AID 493091;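 active means inhibition above about 50% at 20 µM, limit read from the data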;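 further: plate controls were DMSO wells with enzyme for no effect and wells lacking enzyme for full effect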
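System: SCP-1 catalytic domain; Reagent: Phospho 17-mer peptide substrate; Doses: one concentration, 20 µM, with 1.0% DMSO; Incubation: 45 min room-temperature reaction, 5 min colour, 30 min stabiliser; Signal: Phosphate-binding colour reagent, absorbance read at 630 nm.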
LMPTP inh – LMPTP (human) inhibition; 360,000 compounds, 0.22% hits; recombinant LMPTP-A, OMFP fluorogenic substrate, fluorescence intensity; inhibition, % at 20 µM; P24666;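 active means compounds that cut the enzyme signal by at least half of the control window in the single-dose screen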;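 further: plate controls were DMSO wells with enzyme plus substrate for no effect and substrate without enzyme for full effect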
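material = LMPTP-A | quantity = 0.625 nM enzyme | reagent = OMFP substrate, 400 µM final | buffer or medium = Bis-Tris pH 6.0, DTT, detergent | detection = endpoint fluorescence intensity from OMFP dephosphorylation | dosing = single 20 µM dose | read-out basis = % inhibition relative to no-enzyme and uninhibited control wells | control set = no-enzyme and uninhibited controls | timing = 50 min at room temperature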
SUMO1 PPI mod – alters human SUMO1 binding to SIM partners; SUMO1 binding to a labelled peptide, TR-FRET, 1 h; inhibition, % at 20 µM; 360,000 compounds, 0.33% hits; AID 602429; in the data active means inhibition above about 37%
DNMT1 block – DNMT1 (human) enzyme inhibition | P26358 | DNMT1 molecular beacon, Hinp1I cleavage, fluorescence | inhibition (reported as % activation of signal), % at 10 µM | 360,000 compounds, 0.83% hits | AID 588458; in the data active means inhibition above about 50%
Target sequence (P26358 504-1616 limits assumed): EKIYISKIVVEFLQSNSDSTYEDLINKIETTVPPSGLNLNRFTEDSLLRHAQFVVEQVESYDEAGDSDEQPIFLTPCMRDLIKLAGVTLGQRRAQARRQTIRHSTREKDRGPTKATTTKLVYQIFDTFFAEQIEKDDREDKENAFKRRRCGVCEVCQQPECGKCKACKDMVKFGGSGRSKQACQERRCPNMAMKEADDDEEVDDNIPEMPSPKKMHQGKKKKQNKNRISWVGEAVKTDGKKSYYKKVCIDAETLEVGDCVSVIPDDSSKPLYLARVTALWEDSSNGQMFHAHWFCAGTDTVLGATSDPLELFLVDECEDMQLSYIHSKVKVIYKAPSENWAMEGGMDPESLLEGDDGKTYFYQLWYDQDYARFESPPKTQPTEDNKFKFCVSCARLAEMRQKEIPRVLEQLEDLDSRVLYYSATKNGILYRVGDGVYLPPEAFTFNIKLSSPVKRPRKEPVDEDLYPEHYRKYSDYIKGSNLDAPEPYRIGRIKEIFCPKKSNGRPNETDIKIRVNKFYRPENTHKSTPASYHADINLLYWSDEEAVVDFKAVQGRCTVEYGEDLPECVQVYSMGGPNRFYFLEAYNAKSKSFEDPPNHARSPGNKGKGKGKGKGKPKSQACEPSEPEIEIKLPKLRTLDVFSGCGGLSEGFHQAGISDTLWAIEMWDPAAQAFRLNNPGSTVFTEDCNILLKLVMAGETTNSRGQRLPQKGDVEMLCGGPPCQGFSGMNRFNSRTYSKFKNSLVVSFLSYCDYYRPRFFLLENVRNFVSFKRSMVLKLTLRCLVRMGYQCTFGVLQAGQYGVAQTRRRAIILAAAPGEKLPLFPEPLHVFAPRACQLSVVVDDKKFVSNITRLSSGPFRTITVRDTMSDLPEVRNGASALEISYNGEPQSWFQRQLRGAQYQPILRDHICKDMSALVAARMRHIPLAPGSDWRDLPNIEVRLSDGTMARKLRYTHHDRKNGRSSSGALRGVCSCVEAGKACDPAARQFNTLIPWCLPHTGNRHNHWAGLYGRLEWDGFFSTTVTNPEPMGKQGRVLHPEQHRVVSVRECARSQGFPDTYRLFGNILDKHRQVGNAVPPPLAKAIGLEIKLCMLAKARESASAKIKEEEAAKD
Scp-1 conf – confirmation of human Scp-1 phosphatase inhibitors; shares compounds with Scp1 inh; recombinant SCP-1 catalytic domain, phosphate release, malachite green absorbance; inhibition, % at 20 µM; 2,500 compounds, 61% hits; AID 540281;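 further: plate controls were DMSO with enzyme for no effect and buffer wells lacking enzyme for full effect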
Scp-1 MG ctr – counter-screen for Scp-1 inhibitors: colorimetric interference; shares compounds with Scp1 inh; Colorimetric interference counterscreen, malachite green absorbance 630 nm; apparent inhibition (interference), % at 20 µM; 2,500 tested, under 10 active;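 further: compounds added after enzyme reaction finished so only phosphate colour detection is probed; plate controls were DMSO wells with completed Scp-1 reaction for no effect and substrate wells lacking enzyme for full effect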
Scp1 DSF – validation of human Scp-1 inhibitors by thermal shift binding; shares compounds with Scp1 inh; Recombinant SCP1, Sypro Orange thermal shift Tm; thermal shift relative to vanadate control, % at 40 µM; 1,500 compounds, 25% hits; AID 540329;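 active means substances whose mean melting-temperature shift, as a percentage of the reference inhibitor's shift, reaches about 5.3%, limit read from the data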;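 further: 0% = Tm of DMSO wells and 100% = Tm with sodium orthovanadate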
Active calls of the source: *.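 How the source made its calls, unless noted: active means inhibition of at least 30% at 20 µM; inactive means the rest.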

What do the screens show for `CCOCCCNC(=O)Cn1cc2c(n1)CCCC2`?
STEP inh: -1; Scp1 inh: 75*; LMPTP inh: 0; SUMO1 PPI mod: -3; DNMT1 block: -2; Scp-1 conf: -4; Scp-1 MG ctr: -5

Results for Cc1nnc(SCC2=C(C(=O)O)N3C(=O)C(NC(=O)COc4ccccc4)C3SC2)s1 (centres undefined) ?
STEP inh: 2; Scp1 inh: 68*; LMPTP inh: 1; SUMO1 PPI mod: 13; DNMT1 block: 9; Scp-1 conf: 53*; Scp-1 MG ctr: -21; Scp1 DSF: 4

How did COCCN(C(=O)c1oc2ccccc2c1COC)c1c(N)n(CC(C)C)c(=O)[nH]c1=O do in these assays?
STEP inh: -2; Scp1 inh: -6; LMPTP inh: -1; SUMO1 PPI mod: -2; DNMT1 block: 1

What do the screens show for `C#Cc1ccc([C@H]2C=C(C(=O)O)O[C@@H](OCc3ccc(CO)cc3)C2)cc1`?
STEP inh: 5; Scp1 inh: 50*; LMPTP inh: 0; SUMO1 PPI mod: -6; DNMT1 block: 24; Scp-1 conf: 48*; Scp-1 MG ctr: -16; Scp1 DSF: -2

What do the screens show for `CCN(c1ccccc1)S(=O)(=O)c1ccc2[nH]cc(C(=O)N3CCOCC3)c(=O)c2c1`?
STEP inh: 13; Scp1 inh: 52*; LMPTP inh: 0; SUMO1 PPI mod: -2; DNMT1 block: 14; Scp-1 conf: 40*; Scp-1 MG ctr: -4; Scp1 DSF: -5

How did COc1ccccc1OCCOc1ccc(/C=C2\C(=N)N3N=C(S(C)(=O)=O)SC3=NC2=O)cc1 do in these assays?
STEP inh: 3; Scp1 inh: 80*; LMPTP inh: 12; SUMO1 PPI mod: -3; DNMT1 block: 1; Scp-1 conf: 56*; Scp-1 MG ctr: -12; Scp1 DSF: 6.9*

What do the screens show for `O=C1C(Nc2ccccc2)=C/C(=N/S(=O)(=O)c2cccs2)c2ccccc21`?
STEP inh: 2; Scp1 inh: -4; LMPTP inh: 8; SUMO1 PPI mod: 32; DNMT1 block: 68*

Results for CC1(C)C[C@H]2C3=CCC4[C@@]5(C)CC[C@H](O)[C@](C)(CO)C5CC[C@@]4(C)[C@]3(C)CC[C@@]2(C)[C@H](O)[C@@H]1O (some centres undefined) ?
STEP inh: -3; Scp1 inh: -1; LMPTP inh: -1; SUMO1 PPI mod: 18; DNMT1 block: 22

How did O=C1CC(C(=O)Nc2ccc(O)c(C(=O)O)c2)C(c2ccccc2)O1 (centres undefined) do in these assays?
STEP inh: 2; Scp1 inh: 51*; LMPTP inh: 0; SUMO1 PPI mod: 1; DNMT1 block: 3; Scp-1 conf: 30*; Scp-1 MG ctr: -7; Scp1 DSF: 3

Results for CN(C)CCOc1ccccc1-c1ccccc1 ?
STEP inh: 1; Scp1 inh: 76*; LMPTP inh: -3; SUMO1 PPI mod: 0; DNMT1 block: 2; Scp-1 conf: -14; Scp-1 MG ctr: -10

Results for CCc1nc2c(OCC(=O)C(C)(C)C)cccn2c1N(C)C(=O)c1ccco1 ?
STEP inh: 1; LMPTP inh: 0; SUMO1 PPI mod: 1; DNMT1 block: 0

What do the screens show for `O=C(c1nc2ccc(Cl)cn2c1CN1CCCC1)N1CCc2ccccc2C1`?
STEP inh: -1; Scp1 inh: 52*; LMPTP inh: 8; SUMO1 PPI mod: 8; DNMT1 block: 14; Scp-1 conf: 36*; Scp-1 MG ctr: -3; Scp1 DSF: 5

Results for CCCCN1C(=O)/C(=C/C=C2\Oc3ccccc3N2CC)SC1=S ?
STEP inh: -42; Scp1 inh: -4; LMPTP inh: 8; SUMO1 PPI mod: -28; DNMT1 block: 20
